Results as given in ChEMBL document CHEMBL1136008, “Novel tricyclic poly(ADP-ribose) polymerase-1 inhibitors with potent anticancer chemopotentiating activity: design, synthesis, and X-ray cocrystal structure” (J Med Chem, 2002).

What was measured:
[1] = test system: A549; assay: (§1) Cytotoxicity potentiation of Topotecan in human lung carcinoma A549 cells by the compound as potentiation factor at 50% growth inhibition; type: functional
Procedure, shortened: (§2)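 Cells were seeded 16–24 h before treatment, then exposed continuously for 5 days to increasing concentrations of temozolomide or topotecan, with or without 0.4 μM PARP-1 inhibitor. Final DMSO was 1%. Relative cell number was measured by SRB assay. Growth IC50 values came from point-to-point analysis of growth curves. PF50 = IC50 of cytotoxic agent alone / IC50 with inhibitor. Data are mean ± SEM of three independent experiments.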

[2] = biological target: T1, Poly [ADP-ribose] polymerase 1 (Homo sapiens, UniProt P09874)
[3] = test system: A549; assay: Cytotoxic potentiation of Topotecan (TP) by the compound in human lung carcinoma A549 cell line; type: functional, cell-based; procedure, shortened: as §2
[4] = test system: LoVo; assay: Cytotoxic potentiation of Tomozolomide (TM) by the compound in human colorectal carcinoma LoVo cell line; type: functional, cell-based; procedure, shortened: as §2
[5] = test system: LoVo; assay: Cytotoxic potentiation of Topotecan (TP) by the compound in human colorectal carcinoma LoVo cell line; type: functional, cell-based; procedure, shortened: as §2
[6] = test system: SW-620; assay: Cytotoxic potentiation of Topotecan (TP) by the compound in human colon carcinoma SW620 cell line; type: functional, cell-based; procedure, shortened: as §2
[7] = test system: SW-620; assay: Cytotoxicity potentiation of Topotecan in human lung carcinoma SW620 cell line by the compound as potentiation factor at 50% growth inhibition; type: functional; conditions: in the assay text read “human colon carcinoma” for “human lung carcinoma”; procedure, shortened: as §2
[8] = test system: A549; assay: as §1; type: functional; procedure, shortened: as §2; remark: listed apart in the source
[9] = biological target: T1, Poly [ADP-ribose] polymerase 1; remark: listed apart in the source
[10] = test system: LoVo; assay: Cytotoxic potentiation of Topotecan (TP) by the compound in (human colorectal cancer LoVo cell line; type: functional, cell-based; procedure, shortened: as §2

T1 sequence (P09874 whole entry): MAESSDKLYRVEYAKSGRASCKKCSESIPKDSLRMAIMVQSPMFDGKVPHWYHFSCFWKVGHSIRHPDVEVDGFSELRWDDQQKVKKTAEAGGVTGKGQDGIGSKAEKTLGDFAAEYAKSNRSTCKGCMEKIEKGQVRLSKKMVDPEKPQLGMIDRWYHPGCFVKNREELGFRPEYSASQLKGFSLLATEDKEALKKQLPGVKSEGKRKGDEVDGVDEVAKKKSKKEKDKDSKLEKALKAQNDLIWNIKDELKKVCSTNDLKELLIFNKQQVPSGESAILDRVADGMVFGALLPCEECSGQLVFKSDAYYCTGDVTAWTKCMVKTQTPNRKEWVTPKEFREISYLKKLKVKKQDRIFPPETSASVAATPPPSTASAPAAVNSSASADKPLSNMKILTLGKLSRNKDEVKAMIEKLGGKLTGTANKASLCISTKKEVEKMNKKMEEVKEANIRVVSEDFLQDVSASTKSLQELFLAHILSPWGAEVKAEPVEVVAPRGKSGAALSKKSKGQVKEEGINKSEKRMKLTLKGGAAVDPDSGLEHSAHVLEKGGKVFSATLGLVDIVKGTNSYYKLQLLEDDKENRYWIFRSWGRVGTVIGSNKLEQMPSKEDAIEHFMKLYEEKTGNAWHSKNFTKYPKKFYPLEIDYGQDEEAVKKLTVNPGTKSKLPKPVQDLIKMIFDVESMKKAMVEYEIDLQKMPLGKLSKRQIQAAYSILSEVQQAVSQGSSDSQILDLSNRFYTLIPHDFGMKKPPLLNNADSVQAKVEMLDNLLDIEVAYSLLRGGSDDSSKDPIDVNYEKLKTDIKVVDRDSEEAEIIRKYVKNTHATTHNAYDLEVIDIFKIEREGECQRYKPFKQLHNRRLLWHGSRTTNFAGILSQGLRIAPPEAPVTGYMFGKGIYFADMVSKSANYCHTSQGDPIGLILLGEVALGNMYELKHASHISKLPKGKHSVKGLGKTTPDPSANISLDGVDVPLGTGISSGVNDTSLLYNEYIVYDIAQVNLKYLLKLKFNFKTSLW

| SMILES | PF50 [1] | Ki [2] [nM] | further results |
| --- | --- | --- | --- |
| Cn1c(-c2ccccc2)c2c3c(cccc31)C(=O)NCC2 | 1.7 | – | – |
| COc1ccc(-c2[nH]c3cccc4c3c2CCNC4=O)cc1 | – | 6 | – |
| O=C1NCc2c(-c3ccccc3)[nH]c3cccc1c23 | – | < 5 | – |
| CN(C)Cc1cccc(-c2[nH]c3cccc4c3c2CCNC4=O)c1 | 2.1 | 8 | – |
| N#Cc1[nH]c2cccc3c2c1CCNC3=O | – | 11 | – |
| O=C1NCCc2c(-c3ccccc3)[nH]c3cccc1c23 | 1.8 | – | – |
| COc1[nH]c2cccc3c2c1CCNC3=O | – | 10 | – |
| CN(C)Cc1ccc(-c2[nH]c3cccc4c3c2CCNC4=O)cc1 | 2.4 | – | – |
| O=C1NCCc2c(-c3ccc(Cn4cccc4)cc3)[nH]c3cccc1c23 | 2 | – | IC50 [3]: 12 nM; IC50 [4]: 76000 nM; IC50 [5]: 6.5 nM; IC50 [6]: 1.8 nM; PF50 [7]: 1.8; PF50 [8]: 2; Ki [9]: 6 nM |
| CN(C)Cc1cccc(-c2[nH]c3cccc4c3c2CNC4=O)c1 | – | < 5 | – |
| CN1CCc2c(-c3ccccc3)n(C)c3cccc(c23)C1=O | 1.2 | – | – |
| O=C1NCCc2c(O)[nH]c3cccc1c23 | – | 370 | – |
| Nc1cccc(-c2[nH]c3cccc4c3c2CCNC4=O)c1 | – | 7 | – |
| O=C1NCCc2c[nH]c3cccc1c23 | 1.1 | – | – |
| O=C1NCCc2c(C(c3ccccc3)c3ccccc3)[nH]c3cccc1c23 | – | 23 | – |
| O=C1NCCc2c(-c3ccc[nH]3)[nH]c3cccc1c23 | – | 8 | – |
| CN(C)Cc1ccc(-c2[nH]c3cccc4c3c2CNC4=O)cc1 | 2.2 | – | – |
| O=C1NCCc2c(-c3ccc(F)cc3)[nH]c3cccc1c23 | 2.3 | – | – |
| O=C1NCCc2c(-c3cccc(C(F)(F)F)c3)[nH]c3cccc1c23 | – | 6 | – |
| Cn1nnc2c(C(N)=O)ncn2c1=O [TEMOZOLOMIDE] | – | – | IC50 ([10]; in the assay text read “Temozolomide (TM)” for “Topotecan (TP)”): 595000 nM |
| CC[C@@]1(O)C(=O)OCc2c1cc1n(c2=O)Cc2cc3c(CN(C)C)c(O)ccc3nc2-1 [TOPOTECAN] | – | – | IC50 [3]: 24 nM; IC50 [10]: 11.6 nM; IC50 [6]: 3.2 nM |
